From ChEMBL document CHEMBL1138826, “New 1,4-dihydropyridines endowed with NO-donor and calcium channel agonist properties” (J Med Chem, 2004) come the findings set out here.

Data set [1] is filed under the species Rattus norvegicus. Put plainly: Capacity to increase [Ca2+] entry into the vascular smooth muscle was evaluated on rat aorta strips partially depolarized with 10 mM K+ relative to 50 mM KCl. The data set is classed as functional, Muscle tissue. The method in brief: (§1)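 Thoracic aorta cut helically, endothelium removed, three strips per vessel, 0.7 g tension, isotonic recording. Equilibrated 1 h, then depolarized twice with 50 mM KCl at 60 min intervals. Cumulative contraction curves run in 10 mM KCl, protected from light. EC50 is the mean of 5-7 determinations.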

The species entered for data set [2] is Rattus norvegicus. Briefly: Capacity to increase [Ca2+] entry into the vascular smooth muscle was evaluated on rat aorta strips partially depolarized with 10 mM K. The data set is classed as functional. The note with it: Muscle tissue. In short, it runs like this:
as §1

Data set [3] is filed under the species Rattus norvegicus. Briefly: Positive inotropic activity on rat papillary muscle electrically stimulated by unipolar square wave pulses. Format: functional. Particulars: Muscle tissue; call rule not given here. The method in brief: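 Electrically driven rat papillary muscle, 90 min equilibration. Cumulative curves in half-log steps, each step after a plateau, in the presence of 1 µM propranolol and 0.1 µM prazosin added 15 min beforehand. One curve per tissue. EC50 is the mean of 5-7 determinations.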

Data set [4] addresses T1, Voltage-gated L-type calcium channel (Rattus norvegicus, UniProt P22002+Q02485+P27732). Put plainly: Effect on L-type [Ca2+] channels of rat RIN-m5F insulinoma cells in 10 mM Ba2+, -60 mV holding potential at 3 uM, -20 mV. Format: functional. The method in brief:
(§2)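 Whole-cell patch clamp on cultured rat insulinoma RINm5F cells at 22 °C. External solution (mM): 125 NaCl, 10 BaCl2, 1 MgCl, 10 HEPES pH 7.3, 300 nM TTX. Internal solution CsCl/TEACl/EGTA-based with ATP and GTP. Held at -60 mV, stepped to -20 mV, returned to -40 mV. Compounds at 3 µM by fast superfusion. Result is % increase of L-type Ba2+ current, after subtracting the current insensitive to 3 µM nifedipine; 5-22 cells.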

For data set [5], the species on record is Rattus norvegicus. Put plainly: Positive inotropic activity on rat papillary muscle electrically stimulated by unipolar square wave pulses in the presence of 1 uM ODQ. The data set is classed as functional. The note with it: Muscle tissue. In short, it runs like this:
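Electrically stimulated rat papillary muscle with 1 µM propranolol and 0.1 µM prazosin, plus 1 µM ODQ added at least 15 min before the first dose. Cumulative half-log concentration-response curve, one per tissue, after 90 min equilibration. EC50 is the mean of 5-7 determinations.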

For data set [6], the species on record is Rattus norvegicus. Put plainly: Capacity to increase [Ca2+] entry into the vascular smooth muscle was evaluated on rat aorta strips partially depolarized with 10 mM K+ in the presence of 1 uM ODQ. The note with it: Muscle tissue. The data set is classed as functional. In short, it runs like this:
(§3)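 Endothelium-denuded rat thoracic aorta strips under 0.7 g tension, precontracted twice with 50 mM KCl. Cumulative contraction curves in 10 mM KCl, in light-protected conditions, with 1 µM ODQ added at least 15 min before the first agonist concentration. EC50 is the mean of 5-7 determinations.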

In data set [7] the target is T1, Voltage-gated L-type calcium channel. Briefly: Agonistic potency, mean percentage of increased Ba2+ currents at -20 mV; Range = 200-240%. Format: functional. In short, it runs like this:
as §2

The species named for data set [8] is Rattus norvegicus. Put plainly: Capacity to increase [Ca2+] entry into the vascular smooth muscle was evaluated on rat aorta strips partially depolarized with 10 mM K+ relative to 50 mM KCl in the presence of 1 uM ODQ. The data set is classed as functional, Muscle tissue. In short, it runs like this: as §3
Data set [9] is filed under the species Rattus norvegicus. Briefly: Capacity to increase [Ca2+] entry into the vascular smooth muscle was evaluated on rat aorta strips partially depolarized with 10 mM K+; No effect. Format: functional, Muscle tissue. In short, it runs like this: as §1

In the case of `COC(=O)C1=C(C)NC(C)=C([N+](=O)[O-])C1c1ccccc1C(F)(F)F` (stereo unspecified), the Max in [1] was found to be 84%. In addition, the EC50 (as a rule, the midpoint of the concentration-response curve) worked out at 18 nM in data set [2] and 170 nM in data set [3]. In data set [4], the Increase is given as 320%.

In the case of `CO/C(O)=C1/C(C)=NC(C)=C([N+](=O)[O-])C1c1ccccc1OCc1no[n+]([O-])c1C` (stereo unspecified), the Max turned out to be 80% in data set [1] and 83% in [8]. Also, the EC50 came to 1300 nM in [5], 110 nM in [6], 100 nM in data set [2] and 1200 nM in [3]. In addition, the Agonistic potency in data set [7] was under 240%.

For the compound `CO/C(O)=C1/C(C)=NC(C)=C([N+](=O)[O-])C1c1ccccc1OCc1nonc1C` (stereo unspecified), in [1], the Max came to 85%. Also, the Agonistic potency in [7] was under 240%. Moreover, the EC50 turned out to be 57 nM in data set [2] and 820 nM in [3].

Regarding `CO/C(O)=C1/C(C)=NC(C)=C([N+](=O)[O-])C1c1ccccc1OCc1no[n+]([O-])c1C#N` (stereo unspecified), the Max in data set [1] is recorded as 0%; in [8], 29%. Further, the EC50 was 5000 nM in data set [5], 210 nM in [6], 5200 nM in data set [3] and “Not Active” in [9]. The Agonistic potency in [7] is given as under 240%.

In turn, `CO/C(O)=C1/C(C)=NC(C)=C([N+](=O)[O-])C1c1ccccc1OCc1nonc1C#N` (stereo unspecified) gave a Max in [1] of 62%. Also, in data set [7], the Agonistic potency is on record as under 240%. For the same compound, the EC50 in [2] came to 120 nM; in data set [3] it was 1500 nM.
